Results as given in ChEMBL document CHEMBL1671683, “Activity of linezolid in an in vitro pharmacokinetic-pharmacodynamic model using different dosages and Staphylococcus aureus and Enterococcus faecalis strains with and without a hypermutator phenotype” (Antimicrob Agents Chemother, 2010).

Columns and labels:
[1] = test system: Staphylococcus aureus; assay: Bactericidal activity against 1 hr peripheral compartment culture samples of Staphylococcus aureus RN4220 MutS2 in two-compartment pharmacokinetic/pharmacodynamic model assessed as effect on bacterial count at 600 mg, bid administered as 0.5 hr infusion; assay type: functional
Outline: (§1)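 Two-compartment hollow-fibre model in cation-adjusted, protein-free MH broth, 37°C. Linezolid given as simulated 0.5-h infusion twice daily. Inoculum grown 18 h, concentrated 50-fold and placed in the peripheral compartment 3 h before t0. Peripheral samples at set times counted by dilution plating. First 10-fold dilution not plated, limiting detection to 2–3 log10 CFU/ml. Δlog CFU/ml taken from t0 count. Duplicates.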

[2] = test system: Staphylococcus aureus; assay: Bactericidal activity against 2 hrs peripheral compartment culture samples of Staphylococcus aureus RN4220 MutS2 in two-compartment pharmacokinetic/pharmacodynamic model assessed as effect on bacterial count at 600 mg, bid administered as 0.5 hr infusion; assay type: functional
Outline: (§2)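 An 18-h culture concentrated 50-fold was injected into the peripheral compartment 3 h pre-sampling (~10^8 CFU/ml E. faecalis, 10^9 S. aureus). Counts came from dilution plating (detection limit 2–3 log10 CFU/ml), expressed as Δlog CFU/ml from treatment start. Run in duplicate.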

[3] = test system: Enterococcus faecalis; assay: Bactericidal activity against 1 hr peripheral compartment culture samples of Enterococcus faecalis ATCC 29212 in two-compartment pharmacokinetic/pharmacodynamic model assessed as effect on bacterial count at 200 mg, bid administered as 0.5 hr infusion; assay type: functional; outline: as §1
[4] = test system: Enterococcus faecalis; assay: Bactericidal activity against 12.5 hrs peripheral compartment culture samples of Enterococcus faecalis ATCC 29212 in two-compartment pharmacokinetic/pharmacodynamic model assessed as effect on bacterial count at 200 mg, bid administered as 0.5 hr infusion; assay type: functional; outline: as §2
[5] = test system: Enterococcus faecalis; assay: Bactericidal activity against 13 hrs peripheral compartment culture samples of Enterococcus faecalis ATCC 29212 in two-compartment pharmacokinetic/pharmacodynamic model assessed as effect on bacterial count at 600 mg, bid administered as 0.5 hr infusion; assay type: functional; outline: as §2
[6] = test system: Enterococcus faecalis; assay: Bactericidal activity against 24 hrs peripheral compartment culture samples of Enterococcus faecalis ATCC 29212 in two-compartment pharmacokinetic/pharmacodynamic model assessed as effect on bacterial count at 600 mg, bid administered as 0.5 hr infusion; assay type: functional; outline: as §2
[7] = test system: Enterococcus faecalis; assay: Bactericidal activity against 13 hrs peripheral compartment culture samples of Enterococcus faecalis Ef1497 in two-compartment pharmacokinetic/pharmacodynamic model assessed as effect on bacterial count at 600 mg, bid administered as 0.5 hr infusion; assay type: functional; outline: as §2
[8] = test system: Enterococcus faecalis; assay: Bactericidal activity against 14 hrs peripheral compartment culture samples of Enterococcus faecalis Ef1497 in two-compartment pharmacokinetic/pharmacodynamic model assessed as effect on bacterial count at 600 mg, bid administered as 0.5 hr infusion; assay type: functional; outline: as §2
[9] = test system: Enterococcus faecalis; assay: Bactericidal activity against 13 hrs peripheral compartment culture samples of Enterococcus faecalis Ef1497 in two-compartment pharmacokinetic/pharmacodynamic model assessed as effect on bacterial count at 800 mg, bid administered as 0.5 hr infusion; assay type: functional; outline: as §2
[10] = test system: Enterococcus faecalis; assay: Bactericidal activity against 48 hrs peripheral compartment culture samples of Enterococcus faecalis Ef1497 in two-compartment pharmacokinetic/pharmacodynamic model assessed as effect on bacterial count at 800 mg, bid administered as 0.5 hr infusion; assay type: functional; outline: as §2
[11] = test system: Enterococcus faecalis; assay: Bactericidal activity against 13 hrs peripheral compartment culture samples of Enterococcus faecalis Ef1497 MutM3 in two-compartment pharmacokinetic/pharmacodynamic model assessed as effect on bacterial count at 600 mg, bid administered as 0.5 hr infusion; assay type: functional; outline: as §2
[12] = test system: Enterococcus faecalis; assay: Bactericidal activity against 14 hrs peripheral compartment culture samples of Enterococcus faecalis Ef1497 MutM3 in two-compartment pharmacokinetic/pharmacodynamic model assessed as effect on bacterial count at 600 mg, bid administered as 0.5 hr infusion; assay type: functional; outline: as §2
[13] = test system: Enterococcus faecalis; assay: Bactericidal activity against 24 hrs peripheral compartment culture samples of Enterococcus faecalis Ef1497 MutM3 in two-compartment pharmacokinetic/pharmacodynamic model assessed as effect on bacterial count at 600 mg, bid administered as 0.5 hr infusion; assay type: functional; outline: as §2
[14] = Residual concentration at the end of the administration interval in two-compartment pharmacokinetic/pharmacodynamic model at 600 mg, bid administered as 0.5 hrs infusion; assay type: ADME; details: iv, read-out: Drug uptake
[15] = Mean residence time in two-compartment pharmacokinetic/pharmacodynamic model at 200 mg, bid administered as 0.5 hrs infusion; assay type: ADME, organism-based; details: iv
[16] = Volume of distribution at steady state in two-compartment pharmacokinetic/pharmacodynamic model at 200 mg, bid administered as 0.5 hrs infusion; assay type: ADME, organism-based; details: iv, read-out: Vdss
[17] = test system: Staphylococcus aureus; assay: Bactericidal activity against 0.5 hrs peripheral compartment culture samples of Staphylococcus aureus RN4220 in two-compartment pharmacokinetic/pharmacodynamic model assessed as effect on bacterial count at 600 mg, bid administered as 0.5 hr infusion; assay type: functional; outline: as §1
[18] = test system: Staphylococcus aureus subsp. aureus RN4220; assay: T>MIC in Staphylococcus aureus RN4220 MutS2 in two-compartment pharmacokinetic/pharmacodynamic model at 600 mg, bid administered as 0.5 hr infusion for 2 days; assay type: functional
[19] = test system: Enterococcus faecalis; assay: T>MIC in Enterococcus faecalis ATCC 29212 in two-compartment pharmacokinetic/pharmacodynamic model at 600 mg, bid administered as 0.5 hr infusion for 2 days; assay type: functional
[20] = test system: Enterococcus faecalis; assay: T>MIC in Enterococcus faecalis Ef1497 in two-compartment pharmacokinetic/pharmacodynamic model at 800 mg, bid administered as 0.5 hr infusion for 2 days; assay type: functional
[21] = test system: Enterococcus faecalis; assay: T>MIC in Enterococcus faecalis Ef1497 MutM3 in two-compartment pharmacokinetic/pharmacodynamic model at 200 mg, bid administered as 0.5 hr infusion for 2 days; assay type: functional
[22] = test system: Enterococcus faecalis; assay: AUBC (0 to 24 hrs) in Enterococcus faecalis Ef1497 MutM3 in two-compartment pharmacokinetic/pharmacodynamic model at 200 mg, bid administered as 0.5 hr infusion for 2 days; assay type: functional
Outline: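 Hollow-fibre two-compartment model in cation-adjusted, protein-free MH broth at 37°C. Human total-plasma linezolid profile simulated as 0.5-h infusion every 12 h for 48 h. Concentrated 18-h culture injected into the peripheral compartment 3 h before first sample, giving about 10^8 (E. faecalis) or 10^9 (S. aureus) CFU/ml. Viable counts by dilution plating over 0–24 h. Area indices calculated versus growth control curve. Duplicate runs.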

[23] = AUC in two-compartment pharmacokinetic/pharmacodynamic model at 800 mg, bid administered as 0.5 hr infusion over 24 hrs; assay type: ADME; parameters: time < 24 hr, dose 800 mg; details: in vivo, iv
[24] = Apparent volume of distribution in two-compartment pharmacokinetic/pharmacodynamic model at 200 mg, bid administered as 0.5 hr infusion over 24 hrs; assay type: ADME, organism-based; details: in vivo, iv
[25] = in vitro; details: two-compartment pharmacokinetic/pharmacodynamic model, iv, 200 mg
[26] = in vitro; details: two-compartment pharmacokinetic/pharmacodynamic model, iv, 600 mg
[27] = Apparent volume of distribution in two-compartment pharmacokinetic/pharmacodynamic model at 600 mg, bid administered as 0.5 hrs infusion; details: iv
[28] = Volume of distribution at steady state in two-compartment pharmacokinetic/pharmacodynamic model bid administered as 0.5 hr infusion over 24 hrs; details: in vivo, iv; read-out: Vdss

CC(=O)NC[C@H]1CN(c2ccc(N3CCOCC3)c(F)c2)C(=O)O1 [LINEZOLID]
log10CFU/ml [1]: 0.02 | log10CFU/ml [2]: 0.02 | log10CFU/ml [3]: 0.14 | log10CFU/ml [4]: 0.26 | log10CFU/ml [5]: 0.16 | log10CFU/ml [6]: 0.32 | log10CFU/ml [7]: 0.09 | log10CFU/ml [8]: 0.13 | log10CFU/ml [9]: -0.16 | log10CFU/ml [10]: -1.16 | log10CFU/ml [11]: 0.25 | log10CFU/ml [12]: 0.28 | log10CFU/ml [13]: 0.44 | concentration at 0.5 h [14]: 1170 ng/mL | MRT [15]: 8.65 h | Vd [16]: 120 L | log10CFU/ml [17]: -0.04 | fT>MIC [18]: 66.6% | fT>MIC [19]: 69.1% | fT>MIC [20]: 80.9% | fT>MIC [21]: 0% | AUBC [22]: 212.2 log10CFU/ml.hr | AUC at 24 h [23]: 47700 ng·h/mL | Vd [24]: 137 L | half-life at 0.5 h [25]: 6.72 h | half-life at 0.5 h [26]: 6.54 h | Vd [27]: 115 L | Vd [28]: 100 L
